The nature of assay [1]: Inhibition of LDL endocytosis in wild type chinese hamster 25RA cells assessed as ratio of DiI-labeled LDL level in treated to untreated control at 10 uM after 35 mins by fluorimetry. Type of assay: functional, Cricetulus griseus. The gist of the method: (§1)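 CT60 or 25RA cells incubated with compound together with DiI-labeled LDL, either 35 min (short) or 18 h (long). Uptake quantified as DiI fluorescence intensity per cell area and normalized to the mean of solvent (DMSO)-treated samples.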

For assay [2], the species on record is Cricetulus griseus. Description: Increase in cholesterol efflux in chinese hamster TRVb1 cells expressing human transferrin receptor at 10 uM after 18 hrs by [3H]cholesterol incorporation assay. The class given is functional. The gist of the method: (§2)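 Cells labeled 24 h with 1 µCi/ml [3H]-cholesterol, then incubated 18 h with 10 µM compound. Efflux went to serum acceptors. Efflux is supernatant radioactivity divided by supernatant plus cell-monolayer radioactivity, compared with solvent-treated control cells.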

The nature of assay [3]: Inhibition of LDL endocytosis in NPC1 deficient chinese hamster CT60 cells assessed as ratio of DiI-labeled LDL level in treated to untreated control at 10 uM after 18 hrs by fluorimetry. The class given is functional, Cricetulus griseus. The gist of the method:
as §1

A further assay deals with CT60. Briefly: Increase in cholesterol efflux in NPC1 deficient chinese hamster CT60 cells at 10 uM after 18 hrs by [3H]cholesterol incorporation assay. Type of assay: functional, cell-based. To be noted: Cricetulus griseus. The gist of the method:
as §2

Assay [4] in a line: Reduction in cholesterol level in lysosomal storage organelles of NPC1 deficient chinese hamster CT43 cells at 10 uM by LSO compartment ratio assay. Type of assay: functional, Cricetulus griseus. Further details: scale not given: the % may be the effect or the level left.
The target of assay [5] is T1, Sterol O-acyltransferase 1 (Cricetulus griseus) (UniProt Q60457).
T1 sequence (whole entry): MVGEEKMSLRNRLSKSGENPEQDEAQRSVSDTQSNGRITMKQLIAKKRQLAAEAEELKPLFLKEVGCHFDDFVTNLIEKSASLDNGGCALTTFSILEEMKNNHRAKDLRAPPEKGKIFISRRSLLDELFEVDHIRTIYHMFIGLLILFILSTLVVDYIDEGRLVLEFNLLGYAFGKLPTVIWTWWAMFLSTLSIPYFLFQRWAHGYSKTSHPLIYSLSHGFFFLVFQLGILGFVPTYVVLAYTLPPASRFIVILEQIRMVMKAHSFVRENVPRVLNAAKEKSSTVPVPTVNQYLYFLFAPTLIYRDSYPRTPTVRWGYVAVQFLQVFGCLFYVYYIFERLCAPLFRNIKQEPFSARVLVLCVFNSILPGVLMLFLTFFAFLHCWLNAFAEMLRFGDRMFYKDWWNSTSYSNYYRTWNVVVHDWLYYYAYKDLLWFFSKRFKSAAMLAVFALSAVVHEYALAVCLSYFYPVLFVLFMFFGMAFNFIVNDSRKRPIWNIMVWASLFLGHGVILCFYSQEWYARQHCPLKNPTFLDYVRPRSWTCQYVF
Briefly: Increase in ACAT-induced cholesterol esterification in NPC1 deficient chinese hamster CT60 cells assessed as ratio of [14C]oleic acid incorporation in treated to untreated control at 10 uM. The class given is cell-based. In short, it runs like this: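 CT60 cells treated 18 h at 10 µM. ACAT esterification measured as incorporation of [14C]-oleic acid into cholesteryl-[14C]-oleate, normalized to cellular protein. Expressed relative to solvent-treated controls.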

Assay [6] can be described thus: Inhibition of LDL endocytosis in NPC1 deficient chinese hamster CT60 cells assessed as ratio of DiI-labeled LDL level in treated to untreated control at 10 uM after 35 mins by fluorimetry. Type of assay: functional, Cricetulus griseus. In short, it runs like this: as §1
A short description of assay [7]: Reduction in cholesterol level in lysosomal storage organelles of NPC1 deficient chinese hamster CT60 cells at 10 uM by LSO compartment ratio assay. Type of assay: functional, Cricetulus griseus. Also on record: scale not given: the % may be the effect or the level left.
A short description of assay [8]: Inhibition of LDL endocytosis in NPC1 deficient chinese hamster cells assessed as ratio of DiI-labeled LDL level in treated to untreated control at 10 uM after 18 hrs by fluorimetry.
The nature of assay [9]: Effect on cholesterol esters content in NPC1 deficient chinese hamster CT60 cells assessed as ratio of cholesteryl esters level in treated to untreated control at 10 uM by gas chromatography. The class given is functional, Cricetulus griseus. The gist of the method: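 CT60 cells exposed to 10 µM for 18 h alongside solvent (DMSO) controls. Total cellular cholesteryl ester measured by GC and expressed per µg cell protein. Reported relative to solvent-treated cells.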

For assay [10], the species on record is Cricetulus griseus. Description: Increase in cholesterol efflux in wild type chinese hamster 25RA cells with SCAP gene gain of function mutation at 10 uM after 18 hrs by [3H]cholesterol incorporation assay. The class given is functional. The gist of the method: as §2

Calls of active or inactive are those of the source. The rule behind the calls is not given here.

For the compound `O=C(O)c1ccc(N2C(=O)/C(=C\c3ccc(-c4ccc(Br)cc4)o3)C=C2c2ccccc2)cc1`, the Ratio stood at 1.16 in assay [1]; 0.59 in assay [3]; 1.49 in assay [5]; 0.93 in [6]; 0.67 in [8]; 1.05 in assay [9]. Further, the outcome in the assay listed under Cricetulus griseus [2], in the assay on CT60 and in the assay listed under Cricetulus griseus [10] was Active. Also, the Activity in [4] stood at 80%; in [7] it was 30%.

The values above are taken from ChEMBL document CHEMBL1155241, “Investigation of N-aryl-3-alkylidenepyrrolinones as potential Niemann-Pick type C disease therapeutics” (2009).
